GSK3beta inhib: blocks human GSK3beta kinase activity; actives 0.038% (n = 300,000); AID 2097; activity score (negative = inhibition), % at 10 µM; GST-GSK3beta kinase, ADP-Glo luminescence, 60 min; hits give low values; P49841;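 active = more than half of replicate wells score below -50%, meaning over 50% inhibition versus plate controls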;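 note: 0% = median DMSO wells and -100% = median GW8510 positive control wells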
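test system = GST-tagged human GSK3beta kinase, cell-free | reagent = 25 µM ATP with peptide substrate | dosing = one dose of 10 µM per compound | schedule = 60 min reaction, RT | detection = luminescent ADP-Glo measurement of ADP formed | control set = DMSO neutral wells and GW8510 at 20 µM as positive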
Env fusion inh: HIV envelope-mediated fusion inhibition; HeLa-JRFL Env/CEM21 cell fusion, luciferase; inhibition, % at 12.3 µM; actives 1.1% (n = 360,000); AID 651610;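 active = mean replicate inhibition score of at least 50 and every replicate individually at or above 50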;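 note: 0% = plate neutral controls and 100% = maraviroc near 300 nM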
INS-1E GSIS act: GLuc luminescence reporter in INS-1E cells, primary screen for activators of glucose-dependent secretion of insulin; INS-1E GLuc reporter insulin secretion, 2-3 h; actives 0.61% (n = 370,000); activation, % at 16.6 µM;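 active = lowest replicate activation of at least 40%, so every replicate reaches that level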;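 note: 0% = median of neutral control wells and 100% = median of IBMX positive control wells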
CDK5 p35 inh: inhibitors of human CDK5/p35 kinase; Q00535+Q15078; actives 0.01% (n = 330,000); Recombinant CDK5/p35, ADP-Glo luminescence, 60 min; AID 488839; inhibition, % at 10 µM;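 active = highest replicate inhibition of at least 50% and at least 75% of replicates reaching 50%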;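 note: plate controls were DMSO neutral control for no effect and GW8510 at 10 µM for full effect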
GSK3A inh: blocks human GSK-3 alpha kinase. P49840. ADP-Glo luminescence, 60 min. inhibition, % at 10 µM. actives 0.1% (n = 320,000). AID 2650;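 active = more than half of replicates show inhibition above 20%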;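 note: GST-tagged GSK-3 alpha with peptide substrate and 25 µM ATP; 0% = DMSO neutral wells and 100% = GW8510 positive control wells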
Target sequence (P49840 whole entry, looked up): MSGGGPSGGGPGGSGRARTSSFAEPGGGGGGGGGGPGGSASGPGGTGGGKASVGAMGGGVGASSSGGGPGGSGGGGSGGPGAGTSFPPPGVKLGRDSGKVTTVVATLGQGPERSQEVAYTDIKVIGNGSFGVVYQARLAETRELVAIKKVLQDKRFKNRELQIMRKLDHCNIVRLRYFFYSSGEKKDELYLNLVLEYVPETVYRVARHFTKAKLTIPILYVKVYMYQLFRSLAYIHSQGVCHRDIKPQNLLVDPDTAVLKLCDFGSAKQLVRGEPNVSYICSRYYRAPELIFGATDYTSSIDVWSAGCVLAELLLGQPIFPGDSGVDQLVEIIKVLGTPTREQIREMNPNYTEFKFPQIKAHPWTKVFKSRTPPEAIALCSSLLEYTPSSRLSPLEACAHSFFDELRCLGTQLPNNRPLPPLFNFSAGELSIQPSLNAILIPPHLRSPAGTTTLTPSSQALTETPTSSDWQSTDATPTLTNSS
STK33 inh: blocks human STK33 kinase activity; Q9BYT3; purified STK33, MBP phosphorylation, ADP-Glo luminescence; inhibition, % at 10 µM; actives 0.073% (n = 320,000); AID 2661;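 active = inhibition at or above 25%, using the most active replicate where run in duplicate; inactive = inhibition below 25%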
* marks the source's active call; other numbers are inactive results; ? = inconclusive; . = no result shown; [ ] = dose if it differs, or a comment. Only some compounds are listed: those with a hit (about 1.4% of all), similar ones and a draw of the others.

SMILES	GSK3beta inhib	Env fusion inh	INS-1E GSIS act	CDK5 p35 inh	GSK3A inh	STK33 inh
COC(=O)c1c(C)[nH]c(C(=O)/C=C/c2ccccc2)c1C	2.1	.	55.9*	.	.	.
COc1ccc(CCNC(=O)COC(=O)Cn2cnc3ccccc32)cc1OC	1.8	-3.7	56.9*	-0.2	-0.5	-0.8
CCCCCc1c(-c2ccccc2F)ncn1CCc1ccccc1OC	.	46.3	19.6	.	.	.
C/C(=N\NC(=O)c1cccc(Br)c1)c1ccc(Br)cc1	0.6	9.7	56.3*	0.1	-0.5	-1.5
C[C@@H]1CCCCO[C@@H](CN(C)S(=O)(=O)c2ccc(F)cc2)[C@H](C)CN([C@@H](C)CO)C(=O)c2cc(NC(=O)Cc3ccccc3)ccc2O1	.	2.0[16.7 µM]	-28.2	.	.	.
Cc1c(Br)c([N+](=O)[O-])nn1CCCC(=O)Nc1sc2c(c1C#N)CCC2	-5.6	.	-16.3	0.9	0.3	-2.1
O=C(Cc1cccnc1)N1CC(=O)N2[C@H](C1)[C@@H](c1ccc(-c3cccc(F)c3)cc1)[C@@H]2CO	.	.	7.2	.	.	.
Cc1nc(N)c(C#N)c(-c2cccnc2)c1C	1.2	?	48.3*	-6.5	0.1	.
COc1ccc(S(=O)(=O)N(C)C[C@@H]2Oc3ncc(-c4cc5ccccc5o4)cc3C(=O)N([C@H](C)CO)C[C@@H]2C)cc1	.	69.3*[16.7 µM]	.	.	.	.
Cc1ccccc1S(=O)(=O)N1CC(=O)N2[C@@H](CO)[C@H](c3ccc(C#CCC4CCCC4)cc3)[C@@H]2C1	.	.	43.1*	.	.	.
CCN(CC(=O)Nc1c(F)cccc1F)C(=O)c1ccc(=O)n(Cc2ccccc2)n1	-0.6	-4.7	8.1	-4.0	1.2	-1.7
COc1ccc(CNC(=O)c2nc(S(=O)(=O)Cc3ccccc3)ncc2Cl)cc1	0.0	31.3	59.1*	0.0	-2.6	-7.1
COc1ccc2c(c1)-c1c(ssc1=S)C(C)(C)N2S(=O)(=O)c1ccc(C)cc1	0.8	72.5*	-8.7	1.7	-2.8	-1.6
CCN1[C@@H]2Cn3c(ccc(-c4ccccc4F)c3=O)[C@H]1[C@@H](C(=O)NCCOC)[C@@H]2CO	.	.	-0.7	.	.	.
CCCn1nc(NC(=O)C2CCCO2)c2cc3cc(C)ccc3nc21 (configuration not stated)	-1.3	-78.6	.	-1.2	-1.0	2.0
CN(c1ccccc1)S(=O)(=O)c1ccc(Cl)c(C(=O)Nc2nc3ccccc3[nH]2)c1	0.4	71.8*	-32.4	0.3	-1.1	-2.0
COc1ncnc2c1sc1nc(-c3ccccc3)c3c(c12)CCCC3	3.6	-21.8	0.5	0.6	5.6	-1.5
C/C=C/c1ccc([C@H]2[C@@H](CO)N(CCC(F)(F)F)C23CN(C(C)=O)C3)cc1	.	.	0.9	.	.	.
C[C@@H](NC(=O)[C@@H]1N[C@@H]2c3ccc(C4=CCCCC4)c(=O)n3C[C@@H]2[C@H]1CO)c1ccccc1	.	.	-2.9	.	.	.
COc1ccccc1C(=O)N1C[C@H]2[C@@H](c3ccccc31)[C@@H](CO)N2C(=O)Nc1ccccc1	.	.	-10.3	.	.	.
O=C1CCCC2=C1C(c1cccs1)Nc1ccccc1N2 (configuration not stated)	-0.8	86.7*	-0.9	1.2	-0.8	-0.6
C[C@@H](NC(=O)C[C@H]1C[C@@H]2c3cc(NS(=O)(=O)c4ccc(F)cc4)ccc3O[C@@H]2[C@H](CO)O1)c1ccccc1	.	85.9*[16.7 µM]	-12.4	.	.	.
O=C(C[C@@H]1C[C@@H]2c3cc(NC(=O)c4ccc5c(c4)OCO5)ccc3O[C@@H]2[C@@H](CO)O1)NCc1ccc(Oc2ccccc2)cc1	.	70.7*[16.7 µM]	-5.1	.	.	.
c1ccc(Cn2nnc3c(N4CCc5ccccc54)ncnc32)cc1	1.2	-126.7	86.2*	0.9	-3.5	-2.4
C[C@@H]1CN([C@@H](C)CO)S(=O)(=O)c2ccc(/C=C/c3ccccc3)cc2O[C@H]1CN(C)C(=O)CN1CCOCC1	.	.	-2.5	.	.	.
SMILES	GSK3beta inhib	Env fusion inh	INS-1E GSIS act	CDK5 p35 inh	GSK3A inh	STK33 inh
COc1ccc(CNC(=O)CCS(=O)(=O)c2ccc3c(c2)NC(=O)CS3)cc1	-2.4	12.9	144.6*	1.4	0.6	-0.6
COc1cc2c(cc1OC)-c1cc(Nc3ccccc3Br)nc(=O)n1CC2	1.5	-4.9	72.7*	0.9	1.6	3.8
C=CCn1c(SCC(=O)Nc2ccc(-c3nc4ccc(C)cc4s3)cc2)nnc1-c1ccccc1	-19.5	.	121.7*	-0.2	-1.8	1.4
C[C@@H]1CCCCO[C@@H](CN(C)Cc2ccc(C(=O)O)cc2)[C@H](C)CN([C@H](C)CO)C(=O)c2cc(NS(=O)(=O)c3ccccc3)ccc2O1	.	-5.6[16.7 µM]	6.1	.	.	.
COC(=O)c1sccc1NC(=O)COc1ccc(Cl)cc1Cl	-1.6	-100.4	61.3*	0.4	-3.4	-0.6
C[C@@H]1CN([C@@H](C)CO)C(=O)Cc2cc(NS(=O)(=O)c3cccs3)ccc2O[C@@H]1CN(C)S(=O)(=O)c1ccccc1	.	4.6[16.7 µM]	4.5	.	.	.
COc1ccc(CCNC(=O)C2CCN(Cc3nc(-c4ccc(Cl)cc4)oc3C)CC2)cc1OC	.	5.0	10.0	2.8	.	.
Cc1ccc(C(C(=O)NC2CCCC2)N(C(=O)c2csnn2)C2CCCC2)o1 (configuration not stated)	0.5	17.9	-15.3	-5.3	-0.9	-1.6
CO[C@H]1CN(C)C(=O)c2cc(NS(C)(=O)=O)ccc2OC[C@@H](C)N(Cc2cccnc2)C[C@@H]1C	.	.	-5.3	.	.	.
O=C(Nc1ccccc1)c1ccccc1NS(=O)(=O)c1ccc(Cl)s1	6.9	.	.	1.5	-3.4	-0.4
C[C@@H]1CN([C@H](C)CO)C(=O)Cc2cc(NC(=O)NC3CCCCC3)ccc2O[C@@H]1CN(C)S(=O)(=O)c1cccs1	.	7.2[16.7 µM]	-17.9	.	.	.
COc1ccc(NC(=O)Nc2ccc3c(c2)[C@@H]2C[C@@H](CC(=O)NCC4CC4)O[C@@H](CO)[C@@H]2O3)cc1	.	-46.6[16.7 µM]	4.2	.	.	.
COc1ccc2c3c(n(C)c2c1)[C@H](CO)N(C(=O)C1CCOCC1)CC31CN(C(=O)C2CC2)C1	.	.	-3.5	.	.	.
CCc1ccc(NC(=O)C2=CC(c3ccc(OC)c(OC)c3)=NS(=O)(=O)N2C)cc1	1.8	56.0*	-5.8	2.2	-0.8	-0.2
CC(=O)Oc1ccccc1Cn1c(C)c(C(=O)NCc2cccc(Cl)c2)sc1=O	.	59.5*	-28.2	.	.	.
COC(=O)[C@]1(Cc2ccccc2)N[C@H](CN(C)S(=O)(=O)c2ccc(-c3ccccc3)cc2)[C@@H]2C(=O)N(Cc3ccccc3)C(=O)[C@@H]21	.	59.3*	10.5	-3.9	0.6	-1.4
CCN(CC)CCN(C(=O)c1ccc(S(=O)(=O)N2CCCC2)cc1)c1nc2cc(C)cc(C)c2s1	0.0	4.9	40.5*	-1.4	-1.7	0.1
